Our source for the MIC and Activity values is ChEMBL document CHEMBL5226368, “1H NMR-Based Biochemometric Analysis of Morus alba Extracts toward a Multipotent Herbal Anti-Infective” (J Nat Prod, 2023).

The subject of series [1] is Staphylococcus aureus. Briefly: Antibacterial activity against Staphylococcus aureus ATCC43000 assessed as inhibition of bacterial growth incubated for 24 hrs by broth microdilution assay. It counts as functional. Put shortly:
(§1)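 Broth microdilution on S. aureus in brain-heart-infusion broth. Double-concentrated half-log dilutions (duplicates) mixed with an equal volume of bacterial suspension at 2×10^5 CFU/mL. Incubated 24 h at 37 °C, 5% CO2. MIC read as the lowest concentration with no visible growth. Reported as mean MIC of three assays. Ampicillin and rifampicin served as references.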
On the technique in general: Dilution methods test growth across graded concentrations, often in twofold steps.

The subject of series [2] is Staphylococcus aureus. Briefly: Antibacterial activity against Staphylococcus aureus ATCC25923 assessed as inhibition of bacterial growth incubated for 24 hrs by broth microdilution assay. It counts as functional. The essentials:
as §1

In series [3] the test system is Streptococcus pneumoniae. Briefly: Antibacterial activity against Streptococcus pneumoniae DSM20566 assessed as inhibition of bacterial growth incubated for 24 hrs by broth microdilution assay. The format is functional. Put shortly:
(§2)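 S. pneumoniae was tested by broth microdilution in Todd Hewitt broth with yeast extract. Double-concentrated half-log dilutions (duplicates) were combined 1:1 by volume with inoculum at 2×10^5 CFU/mL, then held 24 h at 37 °C under 5% CO2. MIC was the lowest concentration without visible growth, averaged over three assays. Ampicillin and rifampicin served as references.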

For series [4], the system named is Streptococcus pneumoniae. Briefly: Antibacterial activity against Streptococcus pneumoniae D39 assessed as inhibition of bacterial growth incubated for 24 hrs by broth microdilution assay. The format is functional. Put shortly: as §2
Series [5] has as its system Calu-3. Description: Cytotoxicity against human Calu-3 cells assessed as reduction in cell viability incubated for 72 hrs by WST-8 assay. It counts as toxicity, cell-based. Particulars: calu-3, 72 h. The essentials: (§3)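 Confluent monolayers in serum-free medium with 0.2 μg/mL trypsin were exposed to six half-log concentrations (maximum 100 μM) for 72 h at 37 °C. WST-8 was added for 2 h and OD read at 450 vs 620 nm (NADH activity). After PBS washes, crystal violet staining was used for viability. At least three assays were run.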

Series [6] relates to A549. Description: Cytotoxicity against human A549 cells assessed as reduction in cell viability incubated for 72 hrs by WST-8 assay. It counts as toxicity, cell-based. The note with it: a549, 72 h. Put shortly: as §3
A general note: Formazan colour is commonly taken as a measure of viable cells.

Series [7] deals with Influenza A virus. Description: Antiviral activity against Influenza A virus. The format is functional, organism-based.

SMILES strings stand for the structures. Values after ≈ are worked out from the molar mass of the structure shown. Active and inactive are the calls of the source. The calls are words filed in the database; no cut-off is given here.

As to `CO[C@H]1/C=C/O[C@@]2(C)Oc3c(C)c(O)c4c(O)c(c(/C=N/N5CCN(C)CC5)c(O)c4c3C2=O)NC(=O)/C(C)=C\C=C\[C@H](C)[C@H](O)[C@@H](C)[C@@H](O)[C@@H](C)[C@H](OC(C)=O)[C@@H]1C` [RIFAMPIN], the MIC worked out at 15.4 µM (≈ 12.7 µg/mL) in series [1], 1 µM (≈ 0.823 µg/mL) in series [2] and 0.02 µM (≈ 0.0165 µg/mL) in series [3].

On to `CC1(C)S[C@@H]2[C@H](NC(=O)[C@H](N)c3ccccc3)C(=O)N2[C@H]1C(=O)O` [AMPICILLIN], for which the MIC in series [4] is 0.02 µM (≈ 0.00699 µg/mL).

For `CC(C)=CCCC1=C[C@H](c2c(O)cc3c(c2O)C(=O)C[C@@H](c2ccc(O)cc2O)O3)[C@@H](C(=O)c2ccc(O)cc2O)[C@H](c2ccc(O)cc2O)C1`, the MIC in series [4] was 3.16 µM (≈ 2.2 µg/mL); in series [1] it was 10 µM (≈ 6.95 µg/mL); in series [2], 10 µM (≈ 6.95 µg/mL); in series [3], 3.16 µM (≈ 2.2 µg/mL). The Activity entry in series [5] and in series [6] was “Non-Toxic” each time.

Turning to `CC(C)=CCC12Oc3cc(O)c(C4C=C(C)CC(c5ccc(O)cc5O)C4C(=O)c4ccc(O)cc4O)c(O)c3C(=O)C1(O)Oc1cc(O)ccc12` (stereo not drawn), the MIC in series [4] turned out to be 3.16 µM (≈ 2.24 µg/mL); in series [1], 10 µM (≈ 7.09 µg/mL); in series [2], 10 µM (≈ 7.09 µg/mL); in series [3], 3.16 µM (≈ 2.24 µg/mL). Moreover, the Activity result in series [5] and in series [6] was “Non-Toxic” in each case. Further, the result in series [7] was inactive.

For the molecule `CC(C)=CC[C@]12Oc3cc(O)c([C@H]4C=C(C)C[C@H](c5ccc(O)cc5O)[C@H]4C(=O)c4ccc(O)cc4O)c(O)c3C(=O)[C@@]1(O)Oc1cc(O)ccc12` [SANGGENON C], the MIC in series [4] was 1.72 µM (≈ 1.22 µg/mL); in series [1], 3.16 µM (≈ 2.24 µg/mL); in series [2] it was 3.16 µM (≈ 2.24 µg/mL); in series [3], 2.08 µM (≈ 1.47 µg/mL). Besides, the Activity result in series [5] and in series [6] was “Non-Toxic” each time.

The MIC is the lowest concentration found to suppress growth.
